Blank lines part the entries; values can stand above or below the compound they belong to. Active and inactive are the calls of the source. No cut-off for these calls is given here.
What was measured:
PC-3 [1] = assay: Antiproliferative activity against AR-negative human PC3 cells assessed as reduction in cell viability after 5 days by CCK8 assay; type: functional, cell-based; details: PC-3, 120 h
In short: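 Cells seeded at 3 × 10^3 per well for 24 h, then dosed in 10-point, 3-fold serial dilution from 10 µM. CCK-8 added after 5 days, 4 h at 37 °C, absorbance at 450 nm. IC50 averaged from three separate determinations (at least two independent runs, duplicate wells). PC-3 grown in DMEM/F12 (1:1), LO2 in RPMI 1640, both with 10% FBS.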

[2] = biological target: Protein cereblon/Cyclin-dependent kinase 2 (Homo sapiens) (UniProt P24941+Q96SW2); assay: Protac activity at CRBN/CDK2 in AR-negative human PC3 cells assessed as induction of CDK2 protein degradation at 50 nM after 12 hrs by Western blot analysis; type: cell-based; details: PC-3
In short: (§1)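 PC-3 cells (5 × 10^5 per well) treated 12 h at single concentrations (50 nM, 500 nM, 1, 5 or 30 µM). RIPA lysates (50 µg) run on 10% SDS-PAGE and immunoblotted for CDK2, CDK5, CDK9 with β-tubulin loading control, then detected by chemiluminescence. Band intensities quantified densitometrically.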

[3] = biological target: T1, Protein cereblon/Cyclin-dependent kinase 9 (Homo sapiens) (UniProt P50750+Q96SW2); assay: Protac activity at CRBN/CDK9 in AR-negative human PC3 cells assessed as induction of CDK9 protein degradation at 50 nM after 12 hrs by Western blot analysis; type: cell-based; details: PC-3
T1 sequence (P50750 whole entry, looked up): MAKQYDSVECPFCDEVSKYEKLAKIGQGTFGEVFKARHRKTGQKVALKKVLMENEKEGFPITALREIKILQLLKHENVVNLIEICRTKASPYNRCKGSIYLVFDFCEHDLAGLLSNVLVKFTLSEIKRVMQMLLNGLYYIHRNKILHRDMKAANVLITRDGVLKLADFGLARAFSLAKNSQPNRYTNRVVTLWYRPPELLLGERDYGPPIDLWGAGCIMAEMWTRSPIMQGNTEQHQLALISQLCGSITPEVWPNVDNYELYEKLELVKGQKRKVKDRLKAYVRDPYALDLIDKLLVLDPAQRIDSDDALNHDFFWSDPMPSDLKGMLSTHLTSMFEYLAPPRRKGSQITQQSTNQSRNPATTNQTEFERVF
T1 sequence (Q96SW2 whole entry, looked up): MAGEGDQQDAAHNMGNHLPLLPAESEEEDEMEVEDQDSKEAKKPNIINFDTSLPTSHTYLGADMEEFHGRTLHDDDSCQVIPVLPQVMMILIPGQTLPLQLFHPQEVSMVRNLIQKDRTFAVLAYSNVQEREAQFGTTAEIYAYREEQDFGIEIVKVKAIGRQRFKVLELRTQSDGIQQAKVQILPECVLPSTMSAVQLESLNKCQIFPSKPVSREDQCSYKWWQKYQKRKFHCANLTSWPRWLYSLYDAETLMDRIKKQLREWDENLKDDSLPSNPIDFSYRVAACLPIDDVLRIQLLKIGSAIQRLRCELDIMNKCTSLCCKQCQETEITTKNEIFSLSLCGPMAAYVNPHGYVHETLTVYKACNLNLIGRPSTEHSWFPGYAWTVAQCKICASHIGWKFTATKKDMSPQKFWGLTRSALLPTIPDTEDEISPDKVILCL
In short: (§2)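 PC-3 cells (DMEM/F12 1:1, 10% FBS, 1% pen/strep, 37 °C, 5% CO2) plated at 5 × 10^5 per well, exposed to compound for 12 h. RIPA lysates with protease inhibitors; 50 µg total protein run on 10% SDS-PAGE, transferred to PVDF, blocked in 5% milk/TBS-T. Probed with anti-CDK9 (1/1000), β-tubulin loading control, HRP secondary, chemiluminescence; bands scored as degradation detected or not.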

[4] = biological target: T1, Protein cereblon/Cyclin-dependent kinase 9 (Homo sapiens); assay: Protac activity at CRBN/CDK9 in AR-negative human PC3 cells assessed as induction of CDK9 protein degradation at 30 uM after 12 hrs by Western blot analysis; type: cell-based; details: PC-3; in short: as §2
[5] = biological target: T1, Protein cereblon/Cyclin-dependent kinase 9 (Homo sapiens); assay: Protac activity at CRBN/CDK9 in AR-negative human PC3 cells assessed as induction of CDK9 protein degradation at 1 uM after 12 hrs by Western blot analysis; type: cell-based; details: PC-3; in short: as §2
[6] = biological target: T2, Protein cereblon/Cyclin-dependent kinase 2/Cyclin-dependent kinase 9 (Homo sapiens, UniProt P24941+P50750+Q96SW2); assay: Protac activity at CRBN/CDK2/CDK9 in AR-negative human PC3 cells assessed as induction of CDK2 protein degradation after 24 hrs by Western blot analysis; type: cell-based; details: PC-3
In short: (§3)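 PC-3 cells exposed to a degrader concentration series, then immunoblotted for CDK2 and CDK9 versus β-tubulin. The figure legend gives 24 h exposure. DC50 taken as mean of 2 determinations from densitometry.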

[7] = biological target: T2, Protein cereblon/Cyclin-dependent kinase 2/Cyclin-dependent kinase 9; assay: Protac activity at CRBN/CDK2/CDK9 in AR-negative human PC3 cells assessed as induction of CDK9 protein degradation after 24 hrs by Western blot analysis; type: cell-based; details: PC-3; in short: as §3
PC-3 [8] = assay: Induction of cell cycle arrest in human PC3 cells assessed as accumulation at G2/M phase at 3 uM after 48 hrs by propidium iodide staining based flow cytometry (reference value: 22.24%); type: functional
PC-3 [9] = assay: Induction of cell cycle arrest in human PC3 cells assessed as accumulation at G0/G1 phase at 3 uM after 48 hrs by propidium iodide staining based flow cytometry (reference value: 59.80%); type: functional
PC-3 [10] = assay: Induction of cell cycle arrest in human PC3 cells assessed as accumulation at S phase at 3 uM after 48 hrs by propidium iodide staining based flow cytometry (reference value: 17.96%); type: functional
[11] = biological target: T2, Protein cereblon/Cyclin-dependent kinase 2/Cyclin-dependent kinase 9; assay: Protac activity at CRBN/CDK2/CDK9 in AR-negative human PC3 cells assessed as induction of CDK9 protein degradation at 30 uM after 12 hrs by Western blot analysis; type: cell-based; details: PC-3; in short: as §1
[12] = biological target: T2, Protein cereblon/Cyclin-dependent kinase 2/Cyclin-dependent kinase 9; assay: Protac activity at CRBN/CDK2/CDK9 in AR-negative human PC3 cells assessed as induction of CDK9 protein degradation at 1 uM after 12 hrs by Western blot analysis; type: cell-based; details: PC-3; in short: as §1
[13] = biological target: T2, Protein cereblon/Cyclin-dependent kinase 2/Cyclin-dependent kinase 9; assay: Protac activity at CRBN/CDK2/CDK9 in AR-negative human PC3 cells assessed as induction of CDK2 protein degradation at 1 uM after 12 hrs by Western blot analysis; type: cell-based; details: PC-3; in short: as §1
[14] = biological target: T2, Protein cereblon/Cyclin-dependent kinase 2/Cyclin-dependent kinase 9; assay: Protac activity at CRBN/CDK2/CDK9 in AR-negative human PC3 cells assessed as CDK9 degradation at 10 to 10^4 nM after 12 hrs by Western blot analysis; type: cell-based; details: PC-3
[15] = biological target: T2, Protein cereblon/Cyclin-dependent kinase 2/Cyclin-dependent kinase 9; assay: Protac activity at CRBN/CDK2/CDK9 in AR-negative human PC3 cells assessed as CDK2 degradation at 10 to 10^4 nM after 12 hrs by Western blot analysis; type: cell-based; details: PC-3

Structure (SMILES): O=C(CCC(=O)N1CCN(Cc2ccc(NC(=O)c3n[nH]cc3Nc3ncnc4[nH]ccc34)cc2)CC1)NCCCCCCNc1cccc2c1C(=O)N(C1CCC(=O)NC1=O)C2=O (stereo unspecified)
- IC50 (PC-3 [1]): 3.6 µM
- Activity [2]: Active
- Activity [3]: Active
- Activity [4]: Active
- Activity [5]: Active

Structure (SMILES): O=C(CCC(=O)N1CCN(Cc2ccc(NC(=O)c3n[nH]cc3Nc3ncnc4[nH]ccc34)cc2)CC1)NCCNC(=O)COc1cccc2c1C(=O)N(C1CCC(=O)NC1=O)C2=O (stereo unspecified)
- IC50 (PC-3 [1]): 8.03 µM
- Activity [4]: Active
- Activity [5]: Active

Structure (SMILES): O=C(NC1CCNCC1)c1n[nH]cc1NC(=O)c1c(Cl)cccc1Cl [AT-7519]
- IC50 (PC-3 [1]): 0.71 µM

Structure (SMILES): O=C(CCC(=O)N1CCN(Cc2ccc(NC(=O)c3n[nH]cc3Nc3ncnc4[nH]ccc34)cc2)CC1)NCCCCCCNC(=O)COc1cccc2c1C(=O)N(C1CCC(=O)NC1=O)C2=O (stereo unspecified)
- IC50 (PC-3 [1]): 7.3 µM
- Activity [6]: inactive
- Activity [7]: inactive

Structure (SMILES): O=C(COc1cccc2c1C(=O)N(C1CCC(=O)NC1=O)C2=O)NCCOCCOCC(=O)N1CCN(Cc2ccc(NC(=O)c3n[nH]cc3Nc3ncnc4[nH]ccc34)cc2)CC1 (stereo unspecified)
- IC50 (PC-3 [1]): 3.54 µM
- Activity [2]: Active
- Activity [3]: Active
- Activity [4]: Active
- Activity [5]: Active

Structure (SMILES): O=C(COc1cccc2c1C(=O)N(C1CCC(=O)NC1=O)C2=O)NCCCC(=O)N1CCN(Cc2ccc(NC(=O)c3n[nH]cc3Nc3ncnc4[nH]ccc34)cc2)CC1 (stereo unspecified)
- IC50 (PC-3 [1]): 2.21 µM
- Activity [11]: Active
- Activity [12]: Active
- Activity [13]: Active

Structure (SMILES): CN1C(=O)CCC(N2C(=O)c3cccc(NCCNC(=O)CCC(=O)N4CCN(Cc5ccc(NC(=O)c6n[nH]cc6Nc6ncnc7[nH]ccc67)cc5)CC4)c3C2=O)C1=O (stereo unspecified)
- Activity [14]: inactive
- Activity [15]: inactive

More lines, in order of falling IC50 (PC-3 [1]), values ahead:

- IC50 (PC-3 [1]): 13.4 µM
- Activity [6]: inactive
- Activity [7]: inactive
Structure (SMILES): O=C(CCC(=O)N1CCN(Cc2ccc(NC(=O)c3n[nH]cc3Nc3ncnc4[nH]ccc34)cc2)CC1)NCCCCNC(=O)COc1cccc2c1C(=O)N(C1CCC(=O)NC1=O)C2=O (stereo unspecified)

- IC50 (PC-3 [1]): 1.31 µM
Structure (SMILES): O=C(CCC(=O)N1CCC(NC(=O)c2n[nH]cc2NC(=O)c2c(Cl)cccc2Cl)CC1)NCCCCCCNC(=O)COc1cccc2c1C(=O)N(C1CCC(=O)NC1=O)C2=O (stereo unspecified)

- IC50 (PC-3 [1]): 0.69 µM
Structure (SMILES): CN1CCN(Cc2ccc(NC(=O)c3n[nH]cc3Nc3ncnc4[nH]ccc34)cc2)CC1
- Activity (PC-3 [8]): 37.9%
- Activity (PC-3 [9]): 45.58%
- Activity (PC-3 [10]): 16.52%

— ChEMBL document CHEMBL4602651, “Development of selective mono or dual PROTAC degrader probe of CDK isoforms” (Eur J Med Chem, 2020)
